Test results reported in article PMC7983888 (Clinical Pharmacology in Drug Development, 2020).
Where “and” joins values, the source holds several entries; their conditions need not be identical. Equal values may be shown once. Entries after “also recorded” stand apart in the source; their conditions may differ.

How the values were obtained:
[1] = system: cardiac repolarization (QTc interval) in healthy volunteers; experiment: Exposure-response; assay type: in vivo, human
[2] = system: human ether‐à‐go‐go‐related gene (hERG) potassium channels; settings: human embryonic kidney 293 cells; cited from earlier work
[3] = system: patients with advanced hematologic malignancies; settings: cited from earlier work
[4] = system: cardiac repolarization (QTc interval) in healthy volunteers; experiment: Thorough QT study: ANCOVA of QTcF versus time-matched placebo; assay type: in vivo, human; settings: for QTcF Difference (Glasdegib‐Placebo) (90%CI) / QTcF LS Mean: N = 35
[5] = Plasma glasdegib pharmacokinetics after single oral doses; assay type: in vivo, human; settings: for AUCextrap / CL/F: fasted, n=35, arithmetic mean ± SD; for Cmax / half-life: human, plasma, po
Summary of the method: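 Healthy volunteers in a randomized, double-blind, 4-period crossover received single oral doses after an overnight fast (≥10 hours), with washout ≥6 days. Plasma was assayed by validated HPLC-MS/MS: calibration 3–3000 ng/mL with 1/concentration² weighting, LLOQ 3 ng/mL, samples stored at −70°C. Cmax, Tmax, AUClast, AUCinf, CL/F, apparent volume and terminal half-life were derived by noncompartmental analysis.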

[6] = patient population, cited from earlier work
healthy volunteers = experiment: Safety and tolerability; assay type: in vivo, human
[7] = glasdegib 150 mg single dose, 0.5 h postdose
[8] = glasdegib 150 mg single dose, 1 h postdose
[9] = glasdegib 150 mg single dose, 1.5 h postdose
[10] = glasdegib 150 mg single dose, 2 h postdose
[11] = glasdegib 150 mg single dose, 3 h postdose
[12] = glasdegib 150 mg single dose, 4 h postdose
[13] = glasdegib 150 mg single dose, 6 h postdose
[14] = glasdegib 150 mg single dose, 24 h postdose
[15] = glasdegib 300 mg single dose, 0.5 h postdose
[16] = glasdegib 300 mg single dose, 1 h postdose
[17] = glasdegib 300 mg single dose, 1.5 h postdose
[18] = glasdegib 300 mg single dose, 2 h postdose
[19] = glasdegib 300 mg single dose, 3 h postdose
[20] = glasdegib 300 mg single dose, 4 h postdose
[21] = glasdegib 300 mg single dose, 6 h postdose
[22] = glasdegib 300 mg single dose, 24 h postdose
[23] = glasdegib 150 mg single oral dose
[24] = glasdegib 300 mg single oral dose
[25] = moxifloxacin 400 mg single dose

CN1CC[C@@H](NC(=O)Nc2ccc(C#N)cc2)C[C@@H]1c1nc2ccccc2[nH]1 [Glasdegib]
PK/PD hysteresis (lag between plasma concentration and effect on QTc) ([1]; 150 and 300 mg single doses): No PK/PD hysteresis
mean slope estimate describing the ∆QTcF‐concentration relationship ([1]; LME model): 0.005 ms/ng/mL
effect on heart rate (change in RR interval, ∆RR versus concentration) ([1]; LME model of ∆RR versus glasdegib concentration): not to have a meaningful effect on heart rate; also recorded: relationship of negligible magnitude
Slope Estimate From Final Model, ∆QTcF per ng/mL (95%CI) ([1]; QTcF, LME model): 0.005 (0.004‐0.006) Milliseconds per ng/mL
Slope Estimate From Final Model, ∆QTcS per ng/mL (95%CI) ([1]; QTcS (study population-specific correction), LME model): 0.004 (0.003‐0.005) Milliseconds per ng/mL
Model‐Derived ∆∆QTcS (90%CI) ([1]; Supratherapeutic Steady‐State Cmax (2445 ng/mL)): 11.89 (10.14‐13.64) Milliseconds
Model‐Derived ∆∆QTcF (90%CI) ([1]; Supratherapeutic Steady‐State Cmax (2445 ng/mL), 200 mg once daily): 13.72 (11.95‐15.49) Milliseconds
Model‐Derived ∆∆QTcS (90%CI) ([1]; Therapeutic Steady‐State Cmax (1137 ng/mL)): 6.55 (5.68‐7.43) Milliseconds
Model‐Derived ∆∆QTcF (90%CI) ([1]; Therapeutic Steady‐State Cmax (1137 ng/mL), 100 mg once daily): 7.34 (6.46‐8.22) Milliseconds
Model‐Derived ∆∆QTcF (90%CI) ([1]; Therapeutic Steady‐State Cmax (1137 ng/mL), 100 mg once daily, listed as glasdegib): 7.3 Milliseconds and 7.34 Milliseconds
upper bound of the 90%CI of mean predicted ΔΔQTcF ([1]; mean therapeutic glasdegib Cmax): < 10 milliseconds
upper bound of the 90%CI of mean predicted ΔΔQTcF ([1]; supratherapeutic glasdegib Cmax (twice the therapeutic dose)): < 20 milliseconds
hERG potassium channel inhibition (in words) [2]: inhibit the human ether‐à‐go‐go‐related gene (hERG) potassium channels in a concentration‐dependent manner
QTc experienced by some patients ([3]; multiple dosing at 400 mg and 600 mg once daily): > 500 milliseconds
maximum tolerated dose ([3]; single-agent, patients with advanced hematologic malignancies): 400 mg once daily
highest 90%CI upper bound for the largest and placebo‐ and baseline‐adjusted QTcF change ([4]; glasdegib 150 mg (therapeutic plasma exposure), 4 hours postdose): 10.22 milliseconds
upper bound of the 2‐sided 90%CIs for all time‐matched least‐squares mean differences in QTcF between glasdegib and placebo ([4]; glasdegib 150 mg and 300 mg single doses): < 20 milliseconds
QTcF Difference (Glasdegib‐Placebo) (90%CI) [4, 7]: −0.09 (−2.28 to 2.09) Milliseconds
QTcF LS Mean [4, 7]: 406.43 Milliseconds
QTcF Difference (Glasdegib‐Placebo) (90%CI) [4, 8]: 2.07 (−0.11 to 4.25) Milliseconds
QTcF LS Mean [4, 8]: 407.86 Milliseconds
QTcF Difference (Glasdegib‐Placebo) (90%CI) [4, 9]: 5.17 (2.99‐7.35) Milliseconds
QTcF LS Mean [4, 9]: 410.08 Milliseconds
QTcF Difference (Glasdegib‐Placebo) (90%CI) [4, 10]: 5.98 (3.80‐8.16) Milliseconds
QTcF LS Mean [4, 10]: 410.58 Milliseconds
QTcF Difference (Glasdegib‐Placebo) (90%CI) [4, 11]: 7.76 (5.58‐9.95) Milliseconds
QTcF LS Mean [4, 11]: 412.06 Milliseconds
QTcF Difference (Glasdegib‐Placebo) (90%CI) [4, 12]: 8.03 (5.85‐10.22) Milliseconds
QTcF LS Mean [4, 12]: 413.23 Milliseconds
QTcF Difference (Glasdegib‐Placebo) (90%CI) [4, 13]: 5.11 (2.93‐7.29) Milliseconds
QTcF LS Mean [4, 13]: 407.38 Milliseconds
QTcF Difference (Glasdegib‐Placebo) (90%CI) [4, 14]: 5.92 (3.74‐8.10) Milliseconds
QTcF LS Mean [4, 14]: 410.98 Milliseconds
highest 90%CI upper bound for the largest, placebo‐ and baseline‐adjusted QTcF change ([4]; glasdegib 300 mg (supratherapeutic plasma exposure), 3 hours postdose): 15.61 milliseconds
QTcF Difference (Glasdegib‐Placebo) (90%CI) [4, 15]: 0.65 (−1.53 to 2.83) Milliseconds
QTcF LS Mean [4, 15]: 407.18 Milliseconds
QTcF Difference (Glasdegib‐Placebo) (90%CI) [4, 16]: 5.14 (2.96‐7.32) Milliseconds
QTcF LS Mean [4, 16]: 410.92 Milliseconds
QTcF Difference (Glasdegib‐Placebo) (90%CI) [4, 17]: 9.84 (7.66‐12.02) Milliseconds
QTcF LS Mean [4, 17]: 414.75 Milliseconds
QTcF Difference (Glasdegib‐Placebo) (90%CI) [4, 18]: 11.06 (8.88‐13.24) Milliseconds
QTcF LS Mean [4, 18]: 415.66 Milliseconds
QTcF Difference (Glasdegib‐Placebo) (90%CI) [4, 19]: 13.43 (11.25‐15.61) Milliseconds
QTcF LS Mean [4, 19]: 417.72 Milliseconds
QTcF Difference (Glasdegib‐Placebo) (90%CI) [4, 20]: 13.41 (11.23‐15.59) Milliseconds
QTcF LS Mean [4, 20]: 418.60 Milliseconds
QTcF Difference (Glasdegib‐Placebo) (90%CI) [4, 21]: 10.82 (8.64‐13.00) Milliseconds
QTcF LS Mean [4, 21]: 413.08 Milliseconds
QTcF Difference (Glasdegib‐Placebo) (90%CI) [4, 22]: 8.91 (6.73‐11.09) Milliseconds
QTcF LS Mean [4, 22]: 413.96 Milliseconds
AUCextrap [5, 23]: 0.6660 ± 0.30%
CL/F [5, 23]: 10.37 ± 3.58 L/h
AUCextrap [5, 24]: 0.4113 ± 0.19%
CL/F [5, 24]: 10.09 ± 3.05 L/h
Cmax ([5]; 150 mg): 1120 ± 388 ng/mL
half-life ([5]; 150 mg): 15.8 ± 2.06 h
Cmax ([5]; 300 mg): 2300 ± 651 ng/mL
half-life ([5]; 300 mg): 15.5 ± 1.77 h
dose proportionality of geometric mean AUCinf and Cmax ([5]; single oral doses of 150 and 300 mg): increased proportionally with dose
Therapeutic Steady‐State Cmax ([6]; 100 mg once daily): Therapeutic Steady‐State Cmax (1137 ng/mL)
Supratherapeutic Steady‐State Cmax ([6]; 200 mg once daily): Supratherapeutic Steady‐State Cmax (2445 ng/mL)
treatment‐emergent AEs (TEAEs), number (healthy volunteers; glasdegib 150 mg single dose): 25
treatment‐related AEs (TRAEs), number (healthy volunteers; glasdegib 150 mg single dose): 20
treatment‐emergent AEs (TEAEs), number (healthy volunteers; glasdegib 300 mg single dose): 26
treatment‐related AEs (TRAEs), number (healthy volunteers; glasdegib 300 mg single dose): 20
tolerability (in words) (healthy volunteers; single oral doses of 150 and 300 mg, healthy adult subjects): well tolerated

COc1c(N2C[C@@H]3CCCN[C@@H]3C2)c(F)cc2c(=O)c(C(=O)O)cn(C3CC3)c12 [Moxifloxacin]
treatment‐emergent AEs (TEAEs), number (healthy volunteers; [25]): 27
treatment‐related AEs (TRAEs), number (healthy volunteers; [25]): 23
